Screening data: PubChem BioAssay, Sanford-Burnham Center for Chemical Genomics
The list is a sample of the results.
Apaf1 activ: activates human Apaf-1 apoptosome | O14727 | Apaf-1 apoptosome caspase-3 activation, DEVD-Rh110 fluorescence; stronger effect = lower value | activity change, negative = activation, % at 20 µM | 330,000 compounds, 0.31% hits;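 active = activity change at or below -40% at 20 µM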
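Schedule: 30 min preincubation, 50 min reaction, room temperature / System: biochemical Apaf-1 apoptosome reconstitution / Medium: 20 mM HEPES pH 7.5 with CHAPS, BSA / Evaluation: Caspase-3 cleavage activity downstream of Apaf-1 activation / Detection: Caspase-3-released Rh110 fluorescence, 540 nm emission, 480 nm excitation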
Rh110 interf act: Rh110 signal interference in Apaf-1 activator counter-screen | 980 tested, under 10 active | fluorescence interference (activity change), % at 20 µM, hits read low | AID 504616 | shares compounds with Apaf1 activ | Rh110 fluorescence interference, quenched caspase reaction, Ex480/Em540;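 active = mean activity change at or below -40% when tested at 20 µM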
Apaf-1 act conf: confirmation of human Apaf-1 activators; shares compounds with Apaf1 activ; reconstituted apoptosome caspase-3 activity, DEVD-Rh110 fluorescence; stronger effect = lower value; activity change, negative = activation, % at 20 µM; 980 compounds, 5% hits;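 active = mean activity change at or below -40%, meaning activation of 40% or more, at 20 µM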
Of the large screens only hits and unclear results are named; the others gave an inactive call (follow-up assays come after a bar, where shown).

N#Cc1ccccc1OCC(=O)OCC(=O)N1CCCC1	Apaf1 activ -110.1 | Rh110 interf act inactive | Apaf-1 act conf inactive
CN(C)Cc1cc(O)c(CN(C)C)cc1O	none
Cc1ccc(/C=N/NC(=O)CNC(=O)c2ccc(S(=O)(=O)N3CCCC3)cc2)o1	Apaf1 activ -522.0 | Rh110 interf act inactive | Apaf-1 act conf inactive
CCN(CC(=O)Nc1ccccc1OC)C(=O)CN1C(=O)NC(C)(c2ccccc2)C1=O (stereo unspecified)	none
CC(C)c1nccn1S(=O)(=O)c1cc(Cl)ccc1Cl	Apaf1 activ -41 | Rh110 interf act inactive | Apaf-1 act conf inactive
CC(=O)C1=C(c2cccc([N+](=O)[O-])c2)N(C(C)=O)n2c(C)nnc2S1	none
O=C(CCSc1nc(-c2ccco2)cc(C(F)(F)F)n1)NCCN1CCOCC1	Apaf1 activ -56 | Rh110 interf act inactive | Apaf-1 act conf inactive
CCCCOc1cc(NCc2ccccc2)c2ncn(C(C)C)c2c1	none
CC(C)[C@H](CN1CCC[C@H]1CN1C(N)=NC[C@H]1C(C)C)N1C[C@@H](Cc2ccccc2)N(CCCC2CCCC2)C1=N	none
Nc1ccc(N2CCCCC2)c2nonc12	none
O=C1c2c(O)ccc(O)c2C(=O)c2c(NCCNCCO)ccc(NCCNCCO)c21	none
CSc1ccc(CN(C)C(=O)c2cccc(S(=O)(=O)NCc3ccccc3)c2)cc1	none
Cc1cccc(-n2ncc3c2CCCC3NC(=O)CN2CCCC2=O)c1C (stereo unspecified)	Apaf1 activ -203.0 | Rh110 interf act inactive | Apaf-1 act conf inactive
CCN(CC)S(=O)(=O)c1ccc(N/N=C(\C)c2ccc3c(c2)OCO3)c([N+](=O)[O-])c1	Apaf1 activ -41 | Rh110 interf act inactive | Apaf-1 act conf inactive
O=C(c1ccccc1)c1coc2c1C(=O)c1ccccc1C2=O	none
COc1ccc(C[C@H]2CN3C(=NC[C@H]3Cc3ccccc3)N2CCNC(=O)c2ccc(C)c(Br)c2)cc1	none
Nc1ncc(Br)cc1N=Cc1ccccc1	none
O=C(/C=C/Nc1ccc(F)c(F)c1)c1ccc(Br)cc1	Apaf1 activ -103 | Rh110 interf act inactive | Apaf-1 act conf inactive
CCN(CC)C(=O)[C@H]1CC(CC(=O)NC/C=C(\C)CCC=C(C)C)C(=O)N2CCc3c([nH]c4ccc(OC)cc34)[C@]12C (stereo partly specified)	none
CN(C)C=Nc1c(Br)cc(Br)c2nonc12	none
Cc1cc(C)c(S(=O)(=O)/N=C2\C=C(Nc3ccc(C(=O)O)cc3)C(=O)c3ccccc32)c(C)c1	none
CCOC(=O)N1CCC(NC(=O)CN2C(=O)CSc3ncccc32)CC1	none
OC(CN1CCN(c2ccccc2)CC1)c1ccc2c(c1)CCN2 (stereo unspecified)	Apaf1 activ -460 | Rh110 interf act inactive | Apaf-1 act conf inactive
C#CCOCCOCCOCCNc1nc(N2CCN(C(=O)CCCCCCCCCCNC(=O)Cn3cc(C[C@@H](C)O)nn3)CC2)nc(N2CCN(C(=O)CCCCCCCCCCNC(=O)[C@H](CCCN=C(N)N)n3cc(C[C@@H](C)CC)nn3)CC2)n1	none
Cc1ccc(C(=O)N2CCCN(c3nc4cc5c(cc4cc3C#N)OCO5)CC2)cc1	none
CCN(CC)CCNC(=O)c1ccc2c(c1NCCO)C(=O)c1ccccc1C2=O	none
O=C(Cn1ncn2c(cc3ccccc32)c1=O)NCCc1cccs1	Apaf1 activ -392.3 | Rh110 interf act inactive | Apaf-1 act conf inactive
CCN1C(N(C)CCc2c[nH]c3ccccc23)=N[C@@H](c2cccc(C(F)(F)F)c2)C(C(=O)OC)=C1C	none
c1nc(NCC2(N3CCOCC3)CCCCC2)c2ccsc2n1	Apaf1 activ -313 | Rh110 interf act inactive | Apaf-1 act conf inactive
COc1cc(N)c(Cc2nccc3cc(OC)c(OC)cc23)cc1OC	none
FC(F)(F)c1cc(CCN2CCNC[C@H]2Cc2cccc3ccccc23)cc(C(F)(F)F)c1	none
CCOCCCn1c(SCC(=O)Nc2cc(C(C)(C)C)nn2-c2ccccc2)nc2ccccc2c1=O	none
Cc1[nH]c2ccccc2c1C(C#N)(C#N)C1C(=O)c2ccccc2C1=O	none
Cc1ccc(S(=O)(=O)/N=C2\C=C(Nc3cccc(C(=O)O)c3)C(=O)c3ccccc32)cc1	none
COc1cc2[nH]c(=O)n(Cc3ccc(C(=O)NC4CCCC4)cc3)c(=O)c2cc1OC	Apaf1 activ -52.8 | Rh110 interf act inactive | Apaf-1 act conf inactive
CN(C)CCCN(C(=O)c1ccc(S(=O)(=O)N2CCCCC2)cc1)c1nc2cc3c(cc2s1)OCO3	none
Cc1ccc(NC(=O)CNCc2ccccc2)cc1Br	Apaf1 activ -48.3 | Rh110 interf act inactive | Apaf-1 act conf inactive
Nc1cc2nc3ccccc3oc-2cc1=O	none
Cc1ccc(C(=O)NCCN2C3=NC[C@H](C)N3C[C@H]2Cc2ccc(O)cc2)cc1Br	Apaf1 activ -440 | Rh110 interf act inactive | Apaf-1 act conf inactive
O=C1Nc2cc(Cl)c(Cl)cc2N(O)N1c1cccc(Cl)c1	none
Nc1c(C(=O)NCc2ccc(F)cc2)c2nc3ccccc3nc2n1CCCN1CCOCC1	none
Clc1cccc(Cl)c1CNC1CCCC1	Apaf1 activ -48.3 | Rh110 interf act inactive | Apaf-1 act conf inactive
O=C(CSc1nnc(-c2ccncc2)n1CCc1ccccc1)N1CCCC1	Apaf1 activ -262.6 | Rh110 interf act inactive | Apaf-1 act conf inactive
CCC1CCCCN1CCCNC(=O)CC1Oc2ccc(C)cc2NC1=O (stereo unspecified)	Apaf1 activ -93 | Rh110 interf act inactive | Apaf-1 act conf inactive
NC(=NCCc1c[nH]c2ccccc12)NS(=O)(=O)c1ccc(F)cc1	Apaf1 activ -46 | Rh110 interf act inactive | Apaf-1 act conf inactive
COc1ccc2c(-c3ccc(OCCN4CCCCC4)cc3)c(-c3ccccc3OC)sc2c1	none
COc1ccc(C)cc1NC(=O)COC(=O)C1COc2ccccc2O1 (stereo unspecified)	Apaf1 activ -52.9 | Rh110 interf act inactive | Apaf-1 act conf inactive
COCCN(Cc1ccccc1)C(=O)C1CCN(S(=O)(=O)c2ccc3c(c2)OCCO3)CC1	none
N#Cc1c(N)n(CCOC(=O)c2cccc(Br)c2)c2nc3ccccc3nc12	none
Cc1ccc(C=Nc2ccc(N(C)C)cc2)o1	none
CCC(C)Sc1ccc(-c2nc3cnccn3c2NC2CCCCC2)cc1 (stereo unspecified)	none
CN(C)c1ccnc2c[cH-]cc12.[Fe].c1ccc(-[c-]2[c-](-c3ccccc3)[c-](-c3ccccc3)[c-](-c3ccccc3)[c-]2-c2ccccc2)cc1 (stereo unspecified)	none
CCCCCCCCCC[N+](C)(C)CC/C=C1/c2ccccc2Sc2ccc(Cl)cc21	none
S=C1NCCc2ccc(Cl)cc2C1c1ccccc1Cl (stereo unspecified)	Apaf1 activ -513.6 | Rh110 interf act inactive | Apaf-1 act conf inactive
COC(=O)c1cc(C)nc2c1C(=O)C(=O)C=C2N1CCOCC1	none
FC(F)(F)C1=Nc2cccc3cccc(c23)N1	none
Cc1ccc(S(=O)(=O)NC2=C(N3CCN(c4ccccc4F)CC3)C(=O)c3ccccc3C2=O)cc1	none
COc1cc([N+](=O)[O-])ccc1NC(=O)NNC(=O)c1sccc1C	Apaf1 activ -60.3 | Rh110 interf act inactive | Apaf-1 act conf inactive
Cc1ccccc1C(=O)c1cccn1CC(=O)NCc1ccc(Cl)cc1	Apaf1 activ -92 | Rh110 interf act inactive | Apaf-1 act conf inactive
